The target of series [1] is T1, Ubiquitin carboxyl-terminal hydrolase isozyme L5 (Homo sapiens) (UniProt Q9Y5K5).
T1 sequence (whole entry): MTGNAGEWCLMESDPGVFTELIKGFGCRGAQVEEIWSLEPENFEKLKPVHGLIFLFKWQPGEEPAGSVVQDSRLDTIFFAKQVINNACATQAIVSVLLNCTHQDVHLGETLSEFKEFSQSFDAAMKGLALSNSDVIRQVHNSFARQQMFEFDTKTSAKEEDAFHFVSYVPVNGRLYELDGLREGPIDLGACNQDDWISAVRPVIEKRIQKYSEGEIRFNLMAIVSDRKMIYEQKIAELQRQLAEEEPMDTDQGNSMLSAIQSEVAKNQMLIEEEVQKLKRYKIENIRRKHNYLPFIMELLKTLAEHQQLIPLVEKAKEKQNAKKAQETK
As to the kind of experiment: Inhibition of UCH-37 in intact human HeLa cells assessed as induction of formation of high molecular weight complexes with USP14 at 10 uM incubated for 2 hrs by immunoblot analysis. In kind it is cell-based. Put shortly: (§1)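 Intact HeLa cells (DMEM, 10% FBS, about 80% confluent) treated 2 h with vehicle or 10 μM compound, with or without 10 mM DTT or 10 mM GSH. Cells washed in cold PBS and lysed in RIPA with protease and phosphatase inhibitors. High-MW species detected by SDS-PAGE immunoblot; shorter exposures served as loading control.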

Series [2] has as its target T1, Ubiquitin carboxyl-terminal hydrolase isozyme L5 (Homo sapiens). The experiment in a line: Inhibition of UCH-37 in human HeLa crude cell extracts assessed as induction of formation of high molecular weight complexes with […] at 10 uM incubated for 2 hrs in presence of dithiothreitol by immunoblot analysis. It counts as cell-free. In general terms: Immunoblotting shows a protein as a band on a membrane.

The subject of series [3] is HeLa. As to the kind of experiment: Inhibition of deubiquitinase in human HeLa cell extracts assessed as induction of accumulation of high molecular weight ubiquitylated proteins at 10 uM incubated for 2 hrs by immunoblot analysis. It counts as cell-free.
Series [4] concerns HeLa. As to the kind of experiment: Inhibition of deubiquitinase in human HeLa cell extracts assessed as decrease in global DUB activity at 50 uM using luminescent substrate Ub-AML. In kind it is cell-free. Put shortly: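 HeLa crude extracts used as the DUB source, prepared as for the ABP assays. Global DUB activity read by luminescence with Ub-AML substrate, using the Glo reagent protocol.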

Series [5] deals with Tumor necrosis factor alpha-induced protein 3 (Homo sapiens) (UniProt P21580). The experiment in a line: Inhibition of A20 catalytic domain (unknown origin) assessed as reduction in cleavage of luminescent substrate Ub-AML at 100 uM. Put shortly: (§2)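 Purified recombinant DUBs assayed with Ub-AML as luminescent substrate, using the Glo reagent protocol and read on a microplate luminometer.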

The target in a further series is Anamorsin (Homo sapiens) (UniProt Q6FI81). The experiment in a line: Inhibition of CIAPIN1 in human KMS11 cells assessed as […] depletion of stable CIAPIN1 levels at 1 to 10 uM incubated for 6 hrs by immunoblot analysis. It counts as cell-based.
For series [6], the target named is T1, Ubiquitin carboxyl-terminal hydrolase isozyme L5 (Homo sapiens). As to the kind of experiment: Inhibition of UCH-37 in human HeLa crude cell extracts assessed as induction of formation of high molecular weight complexes with […] at 10 uM incubated for 2 hrs by immunoblot analysis. In kind it is cell-free.
Series [7] deals with HeLa. As to the kind of experiment: Inhibition of deubiquitinase in human HeLa cell extracts assessed as induction of accumulation of high molecular weight mTOR proteins at 10 uM incubated for 2 hrs by immunoblot analysis. It counts as cell-free.
The target in series [8] is Ubiquitin thioesterase OTUB1 (Homo sapiens) (UniProt Q96FW1). As to the kind of experiment: Inhibition of recombinant human His6-Otubain-1 assessed as reduction in cleavage of luminescent substrate Ub-AML at 100 uM. Put shortly: as §2
Series [9] deals with HeLa. As to the kind of experiment: Inhibition of deubiquitinase in human HeLa cell extracts assessed as increase in high molecular weight protein complexes at 10 uM incubated for 2 hrs by SDS-PAGE and Coomassie Blue staining based method. In kind it is cell-free.
In series [10] the test system is HeLa. The experiment in a line: Cytotoxicity in human HeLa cells assessed as reduction in cell viability incubated for 72 hrs Cell-titer Glo reagent based assay. In kind it is functional. In short, it runs like this: (§3)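 Tumor lines grown at 37 °C, 5% CO2 with 10% FBS (DMEM for HeLa and SiHa; RPMI for HCT116) and exposed to compound for 72 h. Viability read by CellTiter Glo luminescence; IC50 derived from n=6.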

Another series is filed under the species Homo sapiens. The experiment in a line: Inhibition of purified 19S proteasome (unknown origin) assessed as reduction in cleavage of luminescent substrate Ub-AML at 100 uM.
Series [11] concerns the target Ubiquitin carboxyl-terminal hydrolase 5 (Homo sapiens) (UniProt P45974). The experiment in a line: Inhibition of human recombinant isopeptidase T assessed as reduction in cleavage of luminescent substrate Ub-AML at 100 uM. In short, it runs like this:
as §2

The target in series [12] is Ubiquitin carboxyl-terminal hydrolase isozyme L3 (Homo sapiens) (UniProt P15374). As to the kind of experiment: Inhibition of human recombinant UCHL3 assessed as reduction in cleavage of luminescent substrate Ub-AML at 100 uM. Put shortly: as §2
The target in series [13] is Ubiquitin carboxyl-terminal hydrolase 2 (Homo sapiens) (UniProt O75604). As to the kind of experiment: Inhibition of N-terminal His6-tagged […] recombinant human USP2 catalytic domain assessed as reduction in cleavage of luminescent substrate Ub-AML at 100 uM. Put shortly:
as §2

The next series concerns HUVEC. As to the kind of experiment: Cytotoxicity in human HUVEC cells assessed as reduction in cell viability incubated for 72 hrs Cell-titer Glo reagent based assay. In short, it runs like this: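 Endothelial HUVECs (EGM-2, 10% FBS) exposed to compound for 72 h, n=6. Viability read as CellTiter Glo luminescence and IC50 derived.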
Series [14] concerns the target Ubiquitin carboxyl-terminal hydrolase 8 (Homo sapiens) (UniProt P40818). As to the kind of experiment: Inhibition of N-terminal His6-tagged full length recombinant human USP8 assessed as reduction in cleavage of luminescent substrate Ub-AML at 100 uM. In short, it runs like this:
as §2

Series [15] deals with HeLa. As to the kind of experiment: Inhibition of deubiquitinase in human HeLa cell extracts assessed as increase in high molecular weight protein complexes at 10 uM incubated for 2 hrs in presence of DTT by SDS-PAGE and Coomassie Blue staining based method. It counts as cell-free.
The next series concerns HCT-116. As to the kind of experiment: Cytotoxicity in human HCT116 cells assessed as reduction in cell viability incubated for 72 hrs Cell-titer Glo reagent based assay. It counts as functional. In short, it runs like this: as §3
The test system of series [16] is HeLa. As to the kind of experiment: Inhibition of deubiquitinase in human HeLa cell extracts assessed as induction of accumulation of high molecular weight ubiquitylated proteins at 10 uM incubated for 2 hrs in presence of GSH by immunoblot analysis. In kind it is cell-free.
The next series has as its system KMS-11. The experiment in a line: Cytotoxicity in human KMS11 cells assessed as reduction in cell viability at 1 to 10 uM incubated for 16 hrs in presence of GSH by Alamar blue assay. It counts as functional, cell-based. Put shortly:
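KMS11 seeded at 80,000/well, treated with 1 or 10 µM compound with or without 1 mM GSH for 16 h, 6 biological replicates. Alamar blue fluorescence read at 560/590 nm, normalised to DMSO control.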
Background: The colour change of resazurin is a common sign of viable cells or microbes.

In series [17] the target is T1, Ubiquitin carboxyl-terminal hydrolase isozyme L5 (Homo sapiens). The experiment in a line: Inhibition of UCH-37 in intact human HeLa cells assessed as induction of formation of high molecular weight complexes with USP14 at 10 uM incubated for 2 hrs in presence of glutathione by immunoblot analysis. In kind it is cell-based. In short, it runs like this:
as §1

Series [18] has as its target Ubiquitin carboxyl-terminal hydrolase 14 (Homo sapiens) (UniProt P54578). The experiment in a line: Inhibition of USP14 in human HeLa crude cell extracts assessed as induction of formation of high molecular weight complexes with USP14 at 10 uM incubated for 2 hrs by immunoblot analysis. In kind it is cell-free.
Series [19] addresses T1, Ubiquitin carboxyl-terminal hydrolase isozyme L5 (Homo sapiens). The experiment in a line: Inhibition of UCH-37 in human HeLa crude cell extracts assessed as induction of formation of high molecular weight complexes with […] at 10 uM incubated for 2 hrs in presence of glutathione by immunoblot analysis. It counts as cell-free.

SMILES strings stand for the structures. Activity calls are given as the source filed them. The rule behind the calls is not given here.

Ubiquitin carboxyl-terminal hydrolase isozyme L3 (Homo sapiens), sequence (P15374 whole entry, the tested form may be a part): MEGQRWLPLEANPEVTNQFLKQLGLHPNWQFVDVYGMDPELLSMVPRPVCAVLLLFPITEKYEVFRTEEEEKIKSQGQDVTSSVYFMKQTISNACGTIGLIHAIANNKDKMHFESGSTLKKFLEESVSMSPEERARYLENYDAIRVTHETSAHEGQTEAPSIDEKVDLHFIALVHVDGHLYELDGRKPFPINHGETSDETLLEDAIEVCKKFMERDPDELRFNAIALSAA
Ubiquitin carboxyl-terminal hydrolase 8 (Homo sapiens), sequence (P40818 whole entry): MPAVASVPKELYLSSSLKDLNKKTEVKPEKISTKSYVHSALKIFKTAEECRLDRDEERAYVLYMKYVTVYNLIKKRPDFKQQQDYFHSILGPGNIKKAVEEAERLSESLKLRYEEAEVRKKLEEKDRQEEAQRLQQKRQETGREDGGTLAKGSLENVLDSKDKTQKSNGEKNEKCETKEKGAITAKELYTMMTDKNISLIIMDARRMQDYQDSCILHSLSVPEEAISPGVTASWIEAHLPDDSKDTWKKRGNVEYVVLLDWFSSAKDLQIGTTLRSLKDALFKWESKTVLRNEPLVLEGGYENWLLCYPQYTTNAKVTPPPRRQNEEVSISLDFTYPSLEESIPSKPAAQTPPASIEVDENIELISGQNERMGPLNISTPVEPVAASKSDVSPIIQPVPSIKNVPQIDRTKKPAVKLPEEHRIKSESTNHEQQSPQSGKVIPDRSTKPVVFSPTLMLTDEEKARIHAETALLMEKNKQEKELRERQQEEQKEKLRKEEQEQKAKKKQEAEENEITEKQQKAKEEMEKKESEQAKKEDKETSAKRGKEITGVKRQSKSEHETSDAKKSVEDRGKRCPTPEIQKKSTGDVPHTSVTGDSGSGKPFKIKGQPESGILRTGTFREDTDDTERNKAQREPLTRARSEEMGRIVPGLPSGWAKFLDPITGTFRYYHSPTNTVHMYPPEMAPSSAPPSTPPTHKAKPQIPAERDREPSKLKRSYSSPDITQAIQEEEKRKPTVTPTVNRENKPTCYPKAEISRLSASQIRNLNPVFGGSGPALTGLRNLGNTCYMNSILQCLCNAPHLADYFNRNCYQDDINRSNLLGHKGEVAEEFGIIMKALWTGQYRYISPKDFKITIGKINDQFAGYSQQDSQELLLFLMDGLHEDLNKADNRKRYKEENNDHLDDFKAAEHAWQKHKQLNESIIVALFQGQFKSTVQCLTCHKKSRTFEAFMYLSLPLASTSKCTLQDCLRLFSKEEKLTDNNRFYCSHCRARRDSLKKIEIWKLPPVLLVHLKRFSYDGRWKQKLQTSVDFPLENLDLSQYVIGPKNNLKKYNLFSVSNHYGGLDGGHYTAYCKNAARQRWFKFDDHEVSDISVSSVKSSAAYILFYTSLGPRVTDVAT
Tumor necrosis factor alpha-induced protein 3 (Homo sapiens), sequence (P21580 whole entry, the tested form may be a part): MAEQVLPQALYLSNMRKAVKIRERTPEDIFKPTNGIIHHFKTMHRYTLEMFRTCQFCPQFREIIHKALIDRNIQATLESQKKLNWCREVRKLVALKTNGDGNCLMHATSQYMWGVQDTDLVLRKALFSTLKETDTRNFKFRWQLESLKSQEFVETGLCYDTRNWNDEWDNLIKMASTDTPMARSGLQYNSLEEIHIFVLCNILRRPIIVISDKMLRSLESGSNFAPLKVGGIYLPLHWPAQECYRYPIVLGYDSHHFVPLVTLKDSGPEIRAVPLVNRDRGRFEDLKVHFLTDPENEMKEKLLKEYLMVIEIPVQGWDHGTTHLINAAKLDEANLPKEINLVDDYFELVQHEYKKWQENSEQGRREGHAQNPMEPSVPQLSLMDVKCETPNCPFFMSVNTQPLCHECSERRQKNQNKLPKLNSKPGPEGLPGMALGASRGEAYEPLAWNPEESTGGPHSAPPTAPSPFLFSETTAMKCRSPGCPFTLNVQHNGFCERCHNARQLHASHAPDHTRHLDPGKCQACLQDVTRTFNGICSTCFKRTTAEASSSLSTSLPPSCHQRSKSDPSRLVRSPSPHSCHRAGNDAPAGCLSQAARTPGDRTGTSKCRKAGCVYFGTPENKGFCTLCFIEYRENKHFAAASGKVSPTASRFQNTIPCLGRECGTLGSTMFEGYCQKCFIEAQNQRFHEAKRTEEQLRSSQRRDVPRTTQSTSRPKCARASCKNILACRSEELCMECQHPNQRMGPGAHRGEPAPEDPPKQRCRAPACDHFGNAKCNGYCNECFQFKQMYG
Ubiquitin thioesterase OTUB1 (Homo sapiens), sequence (Q96FW1 whole entry): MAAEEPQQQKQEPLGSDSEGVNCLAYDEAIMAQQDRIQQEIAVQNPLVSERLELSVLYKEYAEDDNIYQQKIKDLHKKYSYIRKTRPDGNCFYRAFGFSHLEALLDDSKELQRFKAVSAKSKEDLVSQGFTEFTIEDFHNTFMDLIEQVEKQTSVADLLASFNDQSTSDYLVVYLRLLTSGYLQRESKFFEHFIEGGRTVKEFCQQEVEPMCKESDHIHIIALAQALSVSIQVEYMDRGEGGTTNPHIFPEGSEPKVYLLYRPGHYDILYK
Ubiquitin carboxyl-terminal hydrolase 14 (Homo sapiens), sequence (P54578 whole entry): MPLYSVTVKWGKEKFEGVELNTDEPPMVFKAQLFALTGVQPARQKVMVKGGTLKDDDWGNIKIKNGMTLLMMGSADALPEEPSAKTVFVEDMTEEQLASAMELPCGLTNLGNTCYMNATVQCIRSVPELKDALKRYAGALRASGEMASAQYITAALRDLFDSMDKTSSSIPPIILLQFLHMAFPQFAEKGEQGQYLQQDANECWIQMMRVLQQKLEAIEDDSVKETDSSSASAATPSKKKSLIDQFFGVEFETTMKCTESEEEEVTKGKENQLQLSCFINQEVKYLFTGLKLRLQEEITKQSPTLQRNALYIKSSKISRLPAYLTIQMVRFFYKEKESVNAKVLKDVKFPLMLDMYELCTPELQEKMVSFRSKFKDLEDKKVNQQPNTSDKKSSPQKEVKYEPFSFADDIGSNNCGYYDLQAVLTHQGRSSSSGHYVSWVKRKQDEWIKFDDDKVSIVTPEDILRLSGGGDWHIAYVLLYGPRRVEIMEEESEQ
Anamorsin (Homo sapiens), sequence (Q6FI81 whole entry): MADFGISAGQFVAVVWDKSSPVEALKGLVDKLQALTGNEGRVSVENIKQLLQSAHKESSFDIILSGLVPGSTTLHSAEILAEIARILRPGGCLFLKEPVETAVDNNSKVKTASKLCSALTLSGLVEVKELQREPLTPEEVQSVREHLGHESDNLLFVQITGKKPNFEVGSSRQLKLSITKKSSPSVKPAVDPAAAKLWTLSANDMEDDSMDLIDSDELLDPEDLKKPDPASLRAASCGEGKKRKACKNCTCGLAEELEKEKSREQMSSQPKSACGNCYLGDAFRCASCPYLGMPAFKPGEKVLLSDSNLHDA
Ubiquitin carboxyl-terminal hydrolase 2 (Homo sapiens), sequence (O75604 whole entry, the tested form may be a part): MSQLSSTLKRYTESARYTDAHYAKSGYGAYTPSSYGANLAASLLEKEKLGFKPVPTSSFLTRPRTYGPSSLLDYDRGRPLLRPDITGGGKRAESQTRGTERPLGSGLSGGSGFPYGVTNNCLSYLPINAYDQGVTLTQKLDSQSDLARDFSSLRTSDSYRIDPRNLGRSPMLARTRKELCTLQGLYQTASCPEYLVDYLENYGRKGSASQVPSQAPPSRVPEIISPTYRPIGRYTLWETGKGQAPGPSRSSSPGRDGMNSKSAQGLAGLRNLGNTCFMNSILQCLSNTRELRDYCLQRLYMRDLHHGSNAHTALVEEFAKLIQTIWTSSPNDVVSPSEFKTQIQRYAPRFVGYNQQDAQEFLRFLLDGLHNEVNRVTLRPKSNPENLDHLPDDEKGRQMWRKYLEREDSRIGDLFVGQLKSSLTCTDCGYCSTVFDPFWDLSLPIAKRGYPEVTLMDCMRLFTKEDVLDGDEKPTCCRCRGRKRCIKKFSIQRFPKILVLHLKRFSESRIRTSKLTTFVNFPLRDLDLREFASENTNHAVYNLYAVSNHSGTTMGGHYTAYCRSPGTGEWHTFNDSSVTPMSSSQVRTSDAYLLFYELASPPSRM
Ubiquitin carboxyl-terminal hydrolase 5 (Homo sapiens), sequence (P45974 whole entry): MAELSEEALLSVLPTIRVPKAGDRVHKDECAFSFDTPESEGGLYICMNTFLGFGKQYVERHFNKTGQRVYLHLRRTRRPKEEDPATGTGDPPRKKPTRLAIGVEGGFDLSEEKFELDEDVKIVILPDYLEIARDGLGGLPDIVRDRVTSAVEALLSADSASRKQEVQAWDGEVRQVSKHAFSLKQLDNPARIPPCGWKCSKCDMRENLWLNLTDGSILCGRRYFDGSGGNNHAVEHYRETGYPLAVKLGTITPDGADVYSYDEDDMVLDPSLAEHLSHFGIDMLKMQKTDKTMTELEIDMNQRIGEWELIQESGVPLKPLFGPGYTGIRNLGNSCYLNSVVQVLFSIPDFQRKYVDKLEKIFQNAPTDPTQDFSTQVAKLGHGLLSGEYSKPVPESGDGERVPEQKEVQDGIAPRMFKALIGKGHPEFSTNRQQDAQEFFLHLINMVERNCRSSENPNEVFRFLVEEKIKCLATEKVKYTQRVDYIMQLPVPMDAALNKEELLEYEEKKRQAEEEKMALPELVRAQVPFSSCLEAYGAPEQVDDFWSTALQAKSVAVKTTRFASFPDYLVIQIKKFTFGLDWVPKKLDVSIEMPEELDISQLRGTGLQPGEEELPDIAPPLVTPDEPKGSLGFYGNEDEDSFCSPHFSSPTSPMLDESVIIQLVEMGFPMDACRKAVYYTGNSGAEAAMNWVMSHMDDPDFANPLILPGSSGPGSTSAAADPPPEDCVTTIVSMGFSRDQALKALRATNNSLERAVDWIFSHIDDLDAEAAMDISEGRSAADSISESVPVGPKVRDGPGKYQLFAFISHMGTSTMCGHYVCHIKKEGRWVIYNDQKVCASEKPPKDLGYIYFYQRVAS

Turning to `C=CC(=O)N1C/C(=C\c2ccc([N+](=O)[O-])cc2)C(=O)/C(=C/c2ccc([N+](=O)[O-])cc2)C1`, the inhibition entry (in [1]; in the series on HeLa [3]; in the series on HeLa [4]; in series [5]; at Anamorsin (Homo sapiens); in series [6]) was “Active” each time. In addition, the inhibition result (with HeLa [7]; in series [8]; with HeLa [9]; in the series filed under Homo sapiens; in series [11]; in series [12]) was “Active” in each case. Also, the inhibition result in [13], in series [14] and in series [18] was “Active” throughout. For the same compound, the inhibition entry (in series [2]; in the series with HeLa [15]; in the series with HeLa [16]; in series [17]; in series [19]) was “inactive” throughout. The result in the series with HeLa [10] and in the series on HCT-116 was Active. In addition, the Activity entry with HUVEC is “Toxic”. The outcome in the series with KMS-11 was inactive.

Values taken from ChEMBL document CHEMBL4354861, “Re-Evaluating the Mechanism of Action of α,β-Unsaturated Carbonyl DUB Inhibitors b-AP15 and VLX1570: A Paradigmatic Example of Unspecific Protein Cross-linking with Michael Acceptor Motif-Containing Drugs” (J Med Chem, 2020).
